Source: PMC11439047 (Nature Communications, 2024)
Residue numbers refer to the chain shown, from its start.

How the values were obtained:
[1] = target: T1, P2X1 receptor L218T (Homo sapiens, UniProt P51575, L218T); experiment: Saturation radioligand binding with [3H]-α,β-methylene ATP
T1 sequence (P51575 1-399 L218T): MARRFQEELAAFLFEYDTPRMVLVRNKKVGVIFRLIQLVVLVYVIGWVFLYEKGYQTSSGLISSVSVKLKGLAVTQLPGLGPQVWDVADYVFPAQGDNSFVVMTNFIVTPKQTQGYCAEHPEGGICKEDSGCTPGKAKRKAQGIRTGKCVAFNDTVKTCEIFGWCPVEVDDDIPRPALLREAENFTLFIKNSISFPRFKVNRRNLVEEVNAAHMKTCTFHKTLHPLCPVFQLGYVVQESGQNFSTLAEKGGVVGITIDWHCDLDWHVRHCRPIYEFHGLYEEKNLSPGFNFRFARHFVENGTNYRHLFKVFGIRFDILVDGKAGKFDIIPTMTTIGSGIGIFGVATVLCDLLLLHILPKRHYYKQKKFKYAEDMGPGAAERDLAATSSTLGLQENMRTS
In short: (§1)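 Whole HEK293 Flp-In T-REx cells stably expressing receptor, tetracycline-induced (150 ng/ml, 2 days), 15,000 cells/well, washed in HEPES binding buffer pH 7.4 with Ca2+/Mg2+. Increasing [3H]-α,β-methylene ATP added, 3 h room temperature with gentle agitation; non-specific binding with 10 μM ATP. Ice-cold 0.9% NaCl washes, scintillation counting (CCPM). Specific binding fitted one-site; values above 300 nM termed not defined.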

[2] = target: T2, P2X1 receptor K140A (Homo sapiens, UniProt P51575, K140A); experiment: as above
T2 sequence (P51575 1-399 K140A): T1 sequence (P51575 1-399 L218T) with K140A, T218L
In short: as §1

[3] = target: T3, P2X1 receptor D97A (Homo sapiens, UniProt P51575, D97A); experiment: as above
T3 sequence (P51575 1-399 D97A): T1 sequence (P51575 1-399 L218T) with D97A, T218L
In short: as §1

[4] = target: T4, P2X1 receptor E122A (Homo sapiens, UniProt P51575, E122A); experiment: Calcium ion influx assay; type: cell-based
T4 sequence (P51575 1-399 E122A): T1 sequence (P51575 1-399 L218T) with E122A, T218L
In short: (§2)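 Tetracycline-induced (150 ng/mL, 2 days) stable HEK293 Flp-In T-REx cells at 15,000 cells/well, loaded with Fluo-8 for 1 h at 37 °C in probenecid-containing HEPES buffer, pH 7.4. Then 30 min buffer incubation, 20 s baseline, agonist addition and 2 min reading (ex 485/em 525 nm). Max-minus-min fluorescence normalised to 10 µM ionomycin, rescaled 0–100. Constrained four-parameter fit; EC50 per experiment; four independent experiments, triplicate.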

[5] = target: T5, P2X1 receptor D170A (Homo sapiens, UniProt P51575, D170A); experiment: Calcium ion influx assay; type: cell-based
T5 sequence (P51575 1-399 D170A): T1 sequence (P51575 1-399 L218T) with D170A, T218L
In short: as §2

[6] = target: T6, P2X1 receptor M214A (Homo sapiens, UniProt P51575, M214A); experiment: Saturation radioligand binding with [3H]-α,β-methylene ATP
T6 sequence (P51575 1-399 M214A): T1 sequence (P51575 1-399 L218T) with M214A, T218L

binding affinity compared to WT-P2X1 [1]: similar
binding affinity compared to WT-P2X1 [2]: comparable to that of WT-P2X1
binding affinity compared to WT-P2X1 [3]: similar
fold decrease in potency compared to WT-P2X1 [4]: 18.5 fold
fold decrease in potency compared to WT-P2X1 [5]: 58 fold
Compound: Nc1ncnc2c1ncn2[C@@H]1O[C@H](COP(=O)(O)CP(=O)(O)OP(=O)(O)O)[C@@H](O)[C@H]1O [α,β-methylene ATP]
binding affinity compared to WT-P2X1 [6]: beyond the threshold that could be accurately measured
